Screening data from PubChem BioAssay.
The list is not random: actives were taken first. Their share in the collection is about 3.5%.
Pf gametocyte: late stage P. falciparum gametocyte viability inhibitors, primary screen, ATP luminescence, HTS | P. falciparum stage V gametocytes, 24 h | inhibition, % at 10.9 µM | actives 0.065% (n = 150,000) | AID 743093, 2013;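 active means inhibition above the mean plus 3 SD of compounds within the control limits, set per campaign, cut at about 38% in these data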;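 further: 0% = DMSO wells and 100% = medium only without gametocytes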
STAT1 activator: STAT1 signaling activators, primary screen, cell-based, HTS, luciferase reporter; NIH 3T3 STAT1-luciferase reporter, IFN-gamma, luminescence; 100% = IFN-gamma alone, no compound; AID 932, 2007; actives 2.6% (n = 200,000); activation (% of control), % at 5.5 µM;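 active means activation above the screen-wide mean activation plus 3 SD, cut at about 130% in these data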;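 further: raw ratio to IFN-gamma control signal so 100% means no change and 0% no light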
APP 5'UTR act: activators of APP 5'UTR luciferase reporter, primary screen, SH-SY5Y cells; actives 1% (n = 190,000); activation, % at 2 µM; SH-SY5Y APP 5'UTR luciferase reporter, luminescence; zero percent = DMSO vehicle wells;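 active means activation above a set limit, based on mean plus 3 SD of controls, cut at about 140% in these data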
NF-kB neuron act: activators of NF-kB expression in neurons, primary screen, cell-based, HTS; human neuronal cells, NF-kB reporter expression; hits give high values; fold change at 12.5 µM; actives 1.6% (n = 190,000); AID 1239, 2008; in the data active means fold change above about 3.3
FLuc act counter: FLuc activators, initial screening, artefact control for FLuc-dependent activation tests, biochemical, ATPlite luminescence; 200,000 tested, under 10 active; AID 1027, 2008; ATPlite luciferase biochemical, 10 min; 0 = ATP-free wells, 1 = DMSO control; Luciferin 4-monooxygenase (Photinus pyralis), P08659; activation factor at 10 µM;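 active means luciferase activation factor, scaled between plate controls, of at least 2 with compound at 10 µM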
Target sequence (P08659 whole entry, looked up): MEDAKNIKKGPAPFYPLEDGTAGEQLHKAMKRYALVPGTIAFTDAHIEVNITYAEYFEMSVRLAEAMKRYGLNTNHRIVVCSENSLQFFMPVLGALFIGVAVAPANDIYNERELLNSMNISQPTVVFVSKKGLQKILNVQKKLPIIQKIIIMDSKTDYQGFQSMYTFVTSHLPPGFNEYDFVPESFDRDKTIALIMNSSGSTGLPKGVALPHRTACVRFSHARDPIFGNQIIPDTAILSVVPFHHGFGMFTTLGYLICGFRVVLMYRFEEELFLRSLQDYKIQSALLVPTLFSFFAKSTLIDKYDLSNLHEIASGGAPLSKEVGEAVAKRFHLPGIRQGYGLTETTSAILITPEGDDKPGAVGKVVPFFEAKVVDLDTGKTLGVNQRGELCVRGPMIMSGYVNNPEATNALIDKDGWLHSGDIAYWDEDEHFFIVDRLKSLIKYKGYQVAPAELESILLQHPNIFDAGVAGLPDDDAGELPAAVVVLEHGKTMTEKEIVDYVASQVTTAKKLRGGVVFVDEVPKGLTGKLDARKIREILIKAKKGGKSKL
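assay system = Luciferase/luciferin detection reagent, cell-free biochemical luciferase assay | also added = ATP substrate | times = 10 min post-reagent at room temperature | measured by = luminescence from luciferase reaction | measure = luciferase activation, seen as luminescence increase over controls | benchmarks = low control with PBS replacing ATP, high control enzyme plus ATP without compound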
FLuc inh counter: firefly luciferase enzyme inhibitors, primary screen, artefact control for luciferase-based inhibitor screens, biochemical, luminescence, ATPLite; actives 1.5% (n = 200,000); 10 min; Luciferin 4-monooxygenase (Photinus pyralis), P08659; inhibition, % at 10 µM;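 active means inhibition above about 50% when tested at 10 µM, limit read from the data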
An asterisk follows results filed as active; x = no result shown.

SMILES	Pf gametocyte	STAT1 activator	APP 5'UTR act	NF-kB neuron act	FLuc act counter	FLuc inh counter
CCCc1ccc(-c2cc(C(=O)NCCc3ccc(S(N)(=O)=O)cc3)c3ccccc3n2)cc1	x	125.8	65.0	1.79	0.4	64.2*
COc1ccc(C(=O)Nc2ccc(O)c3ccccc23)cc1OC	-1.5	x	x	x	x	x
CCC(c1nnnn1CCC(C)C)N1CCC(C(N)=O)CC1 (centres undefined)	x	101.1	-2.9	1.13	1.1	-8.0
CSc1cccc(NC(=O)/C=C/c2ccco2)c1	-13.8	122.8	35.7	3.18	0.8	21.2
Clc1cccc(N2CCN(CCNc3nc4ccccc4n4cnnc34)CC2)c1	x	104.2	-10.8	1.49	1	-4.0
C(=C\c1nc2ccccc2[nH]1)/c1ccccc1	31.2	61.3	191.6*	3.08	0.1	94.1*
Cc1occc1C(=O)Nc1nccs1	-17.6	94.8	8.5	1	1	-3.6
COc1ccc(OCCC(=O)OCC(=O)NCc2ccc(F)cc2)cc1	9.6	106.7	2.3	0.94	1	-2.7
CCOc1ccccc1NC(=O)c1ccc2nccnc2c1	x	96.5	-1.0	1.12	1	-4.7
Cc1ccc2nc(Cc3ccc(N)cc3)[nH]c2c1	x	131.4*	160.1*	1.53	1	-0.4
O=C(Nc1nncs1)c1cc2c(s1)CCC2	28.9	126.7	39.9	1.13	0.4	62.7*
Cc1ccc(S(=O)(=O)N2CCN(c3ccccc3)CC2)c(C)c1	-4.5	x	x	x	x	x
COc1ccc(OCc2nn[nH]n2)cc1	3.4	x	x	x	x	x
O=S(=O)(NCCC1=CCCCC1)c1cccc(S(=O)(=O)N2CCOCC2)c1	x	96.0	-4.1	0.75	1	-3.4
Oc1ccc(/C=N/Nc2ncc(Br)cn2)c(O)c1	-6.8	111.6	18.8	5.01*	0.8	17.9
COc1ccccc1/C=C/C=N/NC(=O)c1ccccn1	3.4	132.8*	121.4	4.64*	0.5	47.1
CN(C1CCS(=O)(=O)C1)S(=O)(=O)c1ccc(C2CCCCC2)cc1 (centres undefined)	x	96.1	12.0	0.96	1	-4.8
COc1cc(OC)c(C(=O)OCC(=O)c2cc(C)n(CC3CCCO3)c2C)cc1OC (centres undefined)	-2.1	97.5	18.8	1.03	0.7	28.8
Nc1cc(N)cc(-c2nc3ccccc3[nH]2)c1	x	109.4	15.4	0.56	0.9	13.4
COCc1cc(C)nc(SCc2ccc(Br)cc2)c1C#N	10.7	x	x	x	x	x
Brc1ccc(C2=NC(Cc3ccccc3)CO2)cc1 (centres undefined)	x	118.3	61.5	3.33*	1	1.9
O=C(c1ccc(C(=O)N2CCCc3ccccc32)s1)N1CCCc2ccccc21	15.6	103.8	8.1	0.66	1.1	-8.9
CCC(=O)c1cc(F)c(N2CCN(C(=O)Cc3ccccc3)CC2)cc1C	x	94.2	14.8	0.79	1	-1.6
O=C(CSc1nnc(-c2ccc(O)cc2)o1)N1CCOCC1	x	114.5	0.8	1.62	1	3.2
c1ccc(CSc2nc3ccccc3[nH]2)cc1	-16.7	x	x	x	x	x
SMILES	Pf gametocyte	STAT1 activator	APP 5'UTR act	NF-kB neuron act	FLuc act counter	FLuc inh counter
N/C(=N\N=C\c1ccc(O)cc1)c1nonc1N	13.7	115.3	91.4	5.13*	0.5	50.8*
CN(C)/C=N/NC(=O)c1ccc(Cl)cc1	6.5	104.4	-6.2	1.19	1.1	-6.6
CCOc1ncccc1C(=O)OCC(=O)c1cc(C)n(Cc2ccco2)c1C	17.2	118.0	164.1*	4.64*	0.3	66.8*
Cc1ccc(S(=O)(=O)c2cnc3cc(C)nn3c2N)cc1	-9.8	92.6	5.6	1.07	1	-4.5
COc1cccc2cc(C(=O)c3ccc([N+](=O)[O-])cc3)oc12	-1.3	135.4*	49.8	2.01	0.7	34.4
Cc1ccnc(SCC(=O)c2ccc(Br)cc2)c1C#N	7.0	146.1*	106.8	2.91	1	3.3
Cc1csc2nc(CSc3nncn3-c3ccccc3)c(Br)n12	x	92.6	-1.5	0.98	1	-1.5
CCCn1cnc2cc(NC(=O)c3cccs3)ccc21	9.4	138.3*	96.5	x	0.5	48.3
Cc1cc(C(=O)Nc2nnc(C3CCCCC3)s2)cs1	-28.0	105.3	74.1	1.57	1	0.1
O=C(NCc1nnc(SCC(=O)N2CCOCC2)o1)c1c(F)cccc1Cl	22.0	100.2	-10.7	0.51	1	-2.8
CN(C)c1cccc(C(=O)Nc2ccc(N3CCOCC3)cc2)c1	24.1	105.7	5.3	1.63	0.7	25.1
CCOC(=O)c1c(-c2ccccc2)cn2c(C)cc(C)nc12	12.3	138.1*	100.0	1.13	0.6	43.7
COC(=O)c1sccc1N/N=C/c1cccc(OC)c1O	x	103.7	180.0*	3.6*	0.6	36.7
Oc1ccc(/C=N/Nc2cccc3cccnc23)c(O)c1	6.1	89.0	49.2	11.3*	0.8	22.8
Cc1cccc2c1OCC/C2=N\NC(=O)COc1ccccc1Cl	9.9	129.9*	5.8	1.98	0.9	5.3
O=C(N/N=C/c1ccc(Br)s1)c1ccccn1	4.5	137.4*	99.6	3.47*	0.3	66.4*
O=C1OC(c2ccccc2)=C/C1=C/c1cccs1	-8.7	99.3	18.0	1.35	0.2	79.4*
O=C(Nc1ccccc1O)c1c(O)c2c([nH]c1=O)CCCC2	x	107.6	87.6	4.49*	0.6	40.5
COc1ccc(C2=Nn3c(nnc3-c3ccco3)SC2)cc1	0.7	105.3	-10.6	4.82*	1	-2.1
Cc1ccc(N=Cc2cc3c(cc2O)OC(N)=C(C#N)C3c2ccccc2)cc1 (centres undefined)	x	102.9	8.8	1	1	-1.8
CSc1nc(N)nc(SC2C=CCCC2)c1C#N (centres undefined)	11.6	117.3	2.0	1.84	1	-0.6
N/C(=N\OC(=O)c1ccc(Br)o1)c1ccccn1	2.4	119.0	149.2*	3.68*	0.2	78.5*
O=C(N/N=C/c1ccc(N2CCOCC2)cc1)c1cccs1	-18.9	125.6	62.5	2.88	0.5	52.3*
Cn1sc(NC(=O)c2ccc(Cl)cc2)nc1=O	-12.3	115.7	19.6	2.42	0.2	77.8*
O=C(/C=C/c1ccco1)Nc1ccc(C(=O)N2CCOCC2)cc1	11.2	95.7	-19.3	1.34	1	3.9
COc1ccccc1CCNC(=O)Cc1cccs1	8.8	x	x	x	x	x
CCCCOC(=O)Nc1nnc(-c2ccccc2OC)s1	x	94.4	-11.0	0.98	1	-3.4
CCc1cccc(Nc2cnn(C34C[C@@H]5C[C@@H](CC(CC(=O)O)(C5)C3)C4)c(=O)c2Cl)c1	x	137.8*	3.2	1.16	1.1	-6.7
